# Screening data (PubChem BioAssay)
# M1 PAM = positive allosteric modulators of human M1 muscarinic receptor; P11229; CHO-K1 hM1, Fluo-8 calcium fluorescence, ACh EC20; 0% = ACh EC20, 100% = maximal ACh; activation, % at 3 µM; actives 0.088% (n = 360,000); in the data active = activation above about 19%, passing the limit was not always enough
# M1 ag = human M1 muscarinic receptor agonism. CHO-K1 hM1, Fluo-8 calcium fluorescence, agonist mode; 0% DMSO, 100% acetylcholine EC100. P11229. activation, % at 3 µM. AID 588814. actives 0.33% (n = 360,000);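 active = activation above the run's mean compound activation plus 3 SD, cut at about 16% in these data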;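 note: peak over basal fluorescence ratio within a 140 s kinetic read after compound addition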
# M5 ag = CHRM5 agonism in calcium assay; CHO-K1 hM5 cells, Fluo-8 calcium fluorescence; 0% DMSO wells, 100% maximal acetylcholine response; activation, % at 3 µM; actives 0.19% (n = 360,000); AID 624037;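 active = activation above the run's mean over test compounds plus 3 SD, cut at about 23% in these data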;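 note: signal is peak over basal fluorescence ratio across the kinetic read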
# Target sequence (P08912 whole entry, looked up): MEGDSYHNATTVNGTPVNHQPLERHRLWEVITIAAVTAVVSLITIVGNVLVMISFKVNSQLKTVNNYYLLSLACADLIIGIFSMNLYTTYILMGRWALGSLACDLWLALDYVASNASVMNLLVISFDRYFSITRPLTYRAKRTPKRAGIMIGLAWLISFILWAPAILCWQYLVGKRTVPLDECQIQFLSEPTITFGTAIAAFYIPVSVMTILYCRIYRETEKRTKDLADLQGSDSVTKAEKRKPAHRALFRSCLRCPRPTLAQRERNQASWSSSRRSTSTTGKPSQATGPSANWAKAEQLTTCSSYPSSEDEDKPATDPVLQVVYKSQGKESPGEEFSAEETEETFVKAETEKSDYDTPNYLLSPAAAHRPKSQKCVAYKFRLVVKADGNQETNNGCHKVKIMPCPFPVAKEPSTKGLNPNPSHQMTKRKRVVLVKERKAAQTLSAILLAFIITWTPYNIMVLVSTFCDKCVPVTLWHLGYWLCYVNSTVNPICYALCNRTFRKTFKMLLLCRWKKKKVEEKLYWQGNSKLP
# CHRM5 antagonist = blocks acetylcholine activation of human M5 receptor. P08912. CHO-hM5 cells, Fluo-8 calcium fluorescence, ACh EC80. inhibition, % at 3 µM. actives 0.59% (n = 360,000). AID 624040;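 active = inhibition above a per-plate cutoff, the mean of that plate's test compounds plus 3 SD, cut at about 27% in these data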;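 note: 0% = acetylcholine EC80 with DMSO and 100% = DMSO without agonist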
# CHRM5 PAM = CHRM5 positive allosteric modulation | P08912 | activation, % at 3 µM | CHO-K1 hM5, Fluo-8 calcium, ACh EC20 PAM; 0% = ACh EC20, 100% = ACh EC100 | actives 0.3% (n = 360,000);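 active = activation above the run cutoff, the mean activation of all test compounds plus 3 SD, cut at about 18% in these data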
#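 system = human M5 receptor in CHO-K1 cells | reagent = EC20 acetylcholine as agonist stimulus | compound dosing = single-point, 3 µM nominal | incubation = Fluo-8 loading 80 min at 37 °C plus 30 min room temperature | detection = Fluo-8 calcium dye fluorescence, kinetic read | benchmarks = low control EC20 acetylcholine (0%), high control EC100 acetylcholine (100%)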
# M1 antag = antagonists of human M1 muscarinic receptor; CHO-K1 hM1, Fluo-8 calcium fluorescence, ACh EC80 antagonist; inhibition, % at 3 µM; actives 1.3% (n = 360,000);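 active = percent inhibition above its own plate's cutoff, namely the mean of that plate's compound wells plus 3 SD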;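 note: peak over basal fluorescence ratio during 140 s after agonist addition; 0% = ACh EC80 plus DMSO and 100% = DMSO alone without agonist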
# * marks the source's active call; other numbers are inactive results; . = not tested or not shown. Only some compounds are listed: those with a hit (about 2.2% of all), similar ones and a draw of the others.
SMILES,M1 PAM,M1 ag,M5 ag,CHRM5 antagonist,CHRM5 PAM,M1 antag
CCCCOc1ccc(C2=CSC3=NCCN23)cc1[N+](=O)[O-],-28,-9,-5,5,-5,59*
Cc1nc(CS(=O)(=O)c2ccc(Cl)cc2)sc1C(=O)O,11,1,1,-4,2,-17
CCc1nc2ccc(C(=O)N3CCN(c4ccccc4)CC3)cc2nc1CC,-1,-6,-5,13,-3,-2
CCN(c1ccccc1)S(=O)(=O)c1cc(C(=O)NCC(c2ccc(OC)cc2)N(C)C)ccc1C (stereo unspecified),-10,36*,-11,9,-39,55*
CSc1nsc(SC)c1C(=O)Nc1ccc(C(C)(C)C)cc1,-10,-5,-11,4,-10,7
Cc1ccc(S(=O)(=O)Nc2ccc(NC(=O)c3c(F)c(F)c(F)c(F)c3F)cc2)cc1,-4,24*,20,-3,-6,22
CCOc1ccc(NS(=O)(=O)c2ccc(C(=O)N3CC(C)OC(C)C3)cc2)cc1 (stereo unspecified),-22,55*,57*,5,-17,34*
CCC(C)NC(=O)C(NS(=O)(=O)c1cccc2nsnc12)c1ccccc1 (stereo unspecified),2,-2,-9,-2,35*,-7
Cc1cc(C)c(C#N)c(SCC(O)COc2ccc(Br)cc2)n1 (stereo unspecified),-33,-10,-6,17,-16,61*
Cc1cc(/C=C2\SC(=S)N(Cc3ccco3)C2=O)c(C)n1-c1cccnc1,6,1,10,-2,2,7
O=[N+]([O-])c1cccc(OCCCN2CCC(Cc3ccccc3)CC2)c1,-30,-8,-25,6,-32,77*
O=C(O)c1cn(Cc2ccccc2)c2ccc(Cl)cc2c1=O,9,47*,3,0,11,-8
CC(C)Cn1c(N)c(C(=O)CCl)c(=O)n(C)c1=O,-1,-1,5,10,-4,4
COCCNC(=O)C1CCCN(Cc2ccccc2)CC1 (stereo unspecified),5,-7,-1,7,0,-5
O=C(Nc1ccc(F)c(Cl)c1)Nc1nnc([C@@H]2O[C@H](CO)[C@@H](O)[C@H]2O)s1,3,-3,0,-1,2,-9
CN1CCC(OC(=O)COc2ccccc2)CC1,-18,-3,-15,20,-43,51*
CC(C)C[C@@H]1NC(=O)N(CCCn2ccnc2)C1=O,13,-3,-3,3,2,-17
N#Cc1cccc(C(=O)Nc2cccc(S(=O)(=O)N3CCCC3)c2)c1,-21,-6,-4,-1,-3,38*
O=C(CNC1CCCCCC1)Nc1ccc(S(=O)(=O)NC2CC2)cc1,-27,-11,-6,-6,-7,32*
CC(C)P(=O)(c1cccc(C(=O)O)c1)C(C)C,4,-3,2,3,0,-7
COc1ccc(-c2csc(NC(=O)CN3C(=O)C4CC=CCC4C3=O)n2)cc1OC (stereo unspecified),-2,1,-1,29*,-13,5
NC(=O)c1oc2ccccc2c1NC(=O)c1nc2ccccc2s1,0,-1,-3,2,-1,-23
Cc1c(C(=O)NC2CCS(=O)(=O)C2)oc2ccccc12 (stereo unspecified),3,-3,-3,27*,-4,2
N#Cc1nc(-c2ccccc2Cl)oc1N1CCN(C(=O)c2ccco2)CC1,19,1,0,-19,23*,-16
COc1ccc(CNS(=O)(=O)c2cc3c(cc2C)N(C)CCO3)cc1,1,-2,3,6,-3,-2
SMILES,M1 PAM,M1 ag,M5 ag,CHRM5 antagonist,CHRM5 PAM,M1 antag
COc1ccccc1CNc1nc(NCc2ccccc2SC)c2sccc2n1,-21,-3,2,30*,-14,37*
OC(C#CCCN1CCCCC1)(c1ccccc1)C1CCCCC1 (stereo unspecified),-25,-7,-20,98*,-32,97*
CC(C)(C)c1cc2cccnc2n1Cc1cccc(Cl)c1,-12,-5,-5,2,-2,31*
CCN(C[C@H]1N[C@@](CC)(C(=O)OC)[C@H]2C(=O)N(Cc3ccccc3)C(=O)[C@@H]12)C(=O)c1ccc(C(C)(C)C)cc1,-14,0,4,4,-11,28*
O=C(Nc1nc(-c2ccccc2)c(-c2ccccc2)o1)c1ccc(F)cc1,8,8,-1,9,34*,-5
COC(=O)c1ccc(CN2CCCC(C(=O)Nc3cccc(-n4cccn4)c3)C2)cc1 (stereo unspecified),-12,38*,-2,-19,2,41*
O=C(Nc1ccc(Cl)cc1)Nc1nc(-c2ccccc2O)cs1,-11,9,8,36*,-31,35*
CC1CCCCC12NC(=O)N(CC(=O)Nc1ccc(OC(F)F)cc1)C2=O (stereo unspecified),5,-5,-1,-3,-5,-6
COc1ccc(C(=O)Nc2cc(Cl)ccc2OC(=O)c2ccc(OC)cc2)cc1,-1,-5,-1,5,-3,1
O=C(Nc1cccc(NC(=O)c2ccc(-c3ccc(Br)cc3)o2)c1)c1ccco1,-12,-1,-1,31*,-19,18
COc1ccc(S(=O)(=O)NCC2CCCN(Cc3ccc(OC)cc3F)C2)cc1 (stereo unspecified),2,-14,-6,8,6,-3
CCOC(=O)C1CCCN(CC(=O)c2ccc(F)cc2)C1 (stereo unspecified),-20,65*,27*,18,-22,57*
O=[N+]([O-])c1ccc(CN2CCN(c3ccc([N+](=O)[O-])cc3)CC2)cc1,-3,0,-4,4,-16,-2
CCOC(=O)c1nnn(-c2nonc2-n2cccc2)c1-c1cccc([N+](=O)[O-])c1,-2,-5,-9,15,0,10
Cc1c(NC(=O)/C(C#N)=C\c2cccs2)c(=O)n(-c2ccccc2)n1C,1,-12,-5,0,-1,-7
COC(=O)COc1ccc(S(=O)(=O)NCc2cccnc2)cc1C,4,-2,0,-2,-6,-14
CCOC(=O)c1c(NC(=O)c2c(C(=O)O)cccc2[N+](=O)[O-])sc2c1CCCC2,10,-2,1,-4,2,-14
O=C(c1ccc(COc2ccc3ccccc3c2)o1)N1N=C(C(F)F)CC1(O)C(F)F (stereo unspecified),-21,-5,-2,22,-13,56*
CC(=O)CCc1ccc(OCCCCN2CCC(Cc3ccccc3)CC2)cc1,-24,-6,-15,25,-30,60*
O=C(COc1ccc2c3c(c(=O)oc2c1)CCC3)NCC(O)c1ccccc1 (stereo unspecified),-4,-5,-1,13,0,5
